# Experimental data: article PMC6796967 (Journal of Medicinal Chemistry, 2018)
# Residues, ends and D or L forms follow the SMILES beside them.
# Test system: human primary fibroblasts
# Assay: WST-1 cell viability assay in fibroblasts
# Assay type: cell-based
# Details: 0.1–20 μM, 24 h treatment; highest concentration
# In short: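 Primary human fibroblasts (GM04390) grown in high-glucose DMEM with 10% heat-inactivated FBS and antibiotics at 3% O2, 5% CO2, 37 °C. Seeded at 100 000 cells/mL, switched to Optimem after 24 h, then given 0.1–20 μM test compound or DMSO at 48 h. After about 24 h, incubated 4 h with 10% WST-1 reagent; absorbance read at 450 nm.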
compound,measurement,value
"C[C@H](NC(=O)[C@H](Cc1ccc(O)cc1)NC(=O)[C@H](Cc1ccc(O)cc1)NC(=O)[C@@H]1CCCN1C(=O)[C@@H]1CCCN1C(=O)[C@@H]1CCCN1C(=O)[C@@H]1CCCN1C(=O)[C@H](CCCNC(=N)N)NC(=O)[C@H](CCCNC(=N)N)NC(=O)[C@@H](N)CCCNC(=N)N)C(=O)O [Compound 2, RRR-PPPP-YYA-OH] (H-RRRPPPPYYA-OH)","cytotoxic effects (cell viability, WST-1)",did not exert any cytotoxic effects
